Shown are actives, neighbours in structure and some others; about 2% of the full set was active somewhere.
HSV augment – enhancers of HSV replication in host cells, fold increase, host cell viability; HSV replication augmentation in cells; maximum fold increase; 220,000 compounds, 0.005% hits; in the data active = maximum fold increase above about 1.5; inconclusive = no clear call, values can overlap the other calls; tested in PC3 cells
Furin inhibitor – human furin inhibitors, primary screen, biochemical, fluorescence intensity | P09958 | purified furin, fluorogenic substrate cleavage | inhibition, % at 20 µM or 30 µM | 220,000 compounds, 0.061% hits | AID 463115, 2010; in the data active = inhibition above about 25%
Target sequence (P09958 108-714 limits assumed): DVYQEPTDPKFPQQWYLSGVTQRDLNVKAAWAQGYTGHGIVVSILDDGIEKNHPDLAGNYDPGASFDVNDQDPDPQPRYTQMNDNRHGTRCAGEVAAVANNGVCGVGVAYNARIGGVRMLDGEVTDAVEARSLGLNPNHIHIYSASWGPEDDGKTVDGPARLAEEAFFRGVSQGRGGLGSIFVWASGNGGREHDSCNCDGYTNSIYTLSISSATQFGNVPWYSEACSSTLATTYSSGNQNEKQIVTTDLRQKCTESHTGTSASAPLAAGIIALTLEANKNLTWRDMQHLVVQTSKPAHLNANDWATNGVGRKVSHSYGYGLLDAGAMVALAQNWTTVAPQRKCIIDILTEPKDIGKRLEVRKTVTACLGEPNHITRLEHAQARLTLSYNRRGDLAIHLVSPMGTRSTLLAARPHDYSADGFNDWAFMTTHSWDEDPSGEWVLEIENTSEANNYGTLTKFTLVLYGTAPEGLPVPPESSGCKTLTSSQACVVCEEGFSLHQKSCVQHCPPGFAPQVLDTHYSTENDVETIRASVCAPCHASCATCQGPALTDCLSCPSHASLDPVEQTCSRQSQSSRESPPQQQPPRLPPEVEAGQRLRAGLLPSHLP
Dynein transport – inhibitors of GR-EGFP nuclear translocation, primary screen, dynein cargo transport inhibitor project, imaging, high-content, 3617.4 mouse cells; AID 1381, 2008; test concentration mostly 20 µM; stimulated with dexamethasone, 1 µM; active compounds read low; 220,000 compounds, 0.47% hits; z-score, hits read low;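 active = plate z-score of nuclear minus cytoplasmic receptor signal below a set negative limit, without overly bright fluorescence or cell loss, cut at about -3.5 in these data, passing the limit was not always enough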;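 note: z-score of nuclear minus cytoplasmic ring GR-EGFP intensity difference per well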
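medium = tetracycline-free induction medium containing charcoal-stripped FBS | probe or stimulus = dexamethasone, 1.0 µM final | timing = 48 h induction, then 1 h compound, then 30 min agonist, 37 °C | detection = automated 10x imaging of fixed Hoechst-stained cells | read-out basis = nuclear versus cytoplasmic GR-EGFP signal, averaged per well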
Insulin prom inh – inhibitors of insulin promoter-driven GFP, primary screen, imaging, TRM-6 cells (human fetal islet line), eGFP reporter, cell count | inhibition, % at 2 µM | 130,000 compounds, 0.9% hits | AID 1273, 2008 | reporter expression induced with tamoxifen;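 active = inhibition above the mean plus 3 SD, with well images judged a real hit on visual review, cut at about 60% in these data, passing the limit was not always enough; inconclusive = inhibition over the cutoff but images rejected on review; inactive = inhibition not above the cutoff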
Autophagy HCS – autophagy modulators in MEF cells, primary screen, imaging, high-content, MEF GFP-LC3; 190,000 compounds, 0.98% hits; MEF GFP-LC3 puncta imaging; test concentration mostly 10 µM; calls only at 10 µM (by protocol);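 active = percentage of spot-positive cells more than 3 SD above its plate mean, without a fluorescence outlier flag or 80% toxicity; inconclusive = no clear call, values can overlap the other calls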;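 note: spot-positive cell cutoff set from DMSO-treated cells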
Ins promoter up – insulin promoter activators in MIN6 cells, imaging, high-content screening, mouse beta cells; 190,000 compounds, 0.3% hits; AID 1625, 2009; MIN6 insulin promoter-GFP reporter; active compounds read high; z-score at 5 µM;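 active = z-score above 3 at 5 µM with at least 500 cells counted in the well; inconclusive = wells under 500 cells, flagged as cytotoxic or low count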
Starred values were filed as active, the others as inactive; i = inactive; ? = inconclusive; . = no result given; + = active, no number.

SMILES	HSV augment	Furin inhibitor	Dynein transport	Insulin prom inh	Autophagy HCS	Ins promoter up
O=C(Cc1ccc(Br)c2ccccc12)N/N=C/c1ccccn1	i	-19.8	-0.159	25.0	i	.
COc1ccc(CNC(=O)C(c2ccncc2)N(C(=O)Cc2cccs2)c2ccccc2)cc1 (stereo not given)	i	-14.0	-0.2	.	i	-0.48
CS(=O)(=O)N1CCN(c2ncccn2)CC1	i	-13.6	0.12	83.3*	i	.
CN(C)CCCNc1oc(-c2ccc(Cl)cc2)nc1C#N	i	-69.9	1.01	15.8	i	-0.81
COC(=O)c1cc2c(N)c(C(=O)c3ccccc3)sc2nc1C(OC)OC	i	-4.4	3.18	.	.	-0.46
Cc1ccc([N+](=O)[O-])cc1S(=O)(=O)Nc1ccc(C(=O)N(C)C)cc1	i	-8.8	2.18	.	+	-0.87
Cn1nc(C(F)(F)F)cc1-c1ccc(S(N)(=O)=O)s1	i	-10.0	1.87	.	.	0.36
S=C(NCCN1CCOCC1)N/N=C/c1c2ccccc2cc2ccccc12	i	-4.9	3.18	-3.3	+	-0.26
O=C1C2C3C=CC(C3)C2C(=O)N1CCc1ccccc1 (stereo not given)	i	-26.9	-0.583	0.0	i	3.33*
CCCCCNC(=O)C(C#N)c1nc2ccccc2nc1N1CCCC1 (stereo not given)	i	-15.3	-0.313	-12.5	+	0.37
CC(=C\C(=O)O)/C(=C/c1ccc(C)o1)C(=O)O	i	-5.8	0.202	14.3	i	0.01
Cc1nc(CNC(=O)c2ccccc2OC2CCN(S(C)(=O)=O)CC2)cs1	i	-18.5	0.192	.	i	-0.4
CC(=O)Nc1cccc(C(=O)/C=C/c2ccc(/C=C/C(=O)c3cccc(NC(C)=O)c3)cc2)c1	i	-8.8	-2.07	.	i	-0.27
Cc1nn(-c2ccc(Cl)cc2)c(=O)c2ccccc12	i	-17.9	-0.891	.	i	1.13
CCc1cc2c(N=Nc3c(O)[nH]c4ccccc34)ncnc2s1	i	-5.1	-0.554	.	+	-0.82
CCOc1ccc(NC(=O)c2nn(C)cc2Br)cc1	i	-20.0	-0.102	42.9	i	0.11
CC(C)NC(=O)CN1CCC(c2ccccc2)C(O)C1 (stereo not given)	i	-35.4	-0.518	-92.9	i	0.34
CC(=O)NC(C)C(=O)OCC(=O)Nc1ccc(Br)cc1 (stereo not given)	i	5.7	4.95	89.3*	i	1.79
O=C(O)COCC(=O)NCc1csc2ccccc12	i	-14.4	0.759	.	.	.
COc1ccc(-n2c(Cc3cccn3C)nnc2SCC(=O)Nc2cccc(C)c2C)cc1	i	-14.7	-0.386	.	.	3.05*
CCS(=O)(=O)c1ccc2oc(SCC(=O)NC3CCCC(C)C3C)nc2c1 (stereo not given)	i	-7.2	-0.139	-92.9	i	4.28*
N=c1c2c3c(sc2ncn1Nc1ccccc1)CCC3	i	-10.3	-1.03	.	.	-0.15
CC1CCC(n2c(=S)[nH]c3ccccc3c2=O)CC1 (stereo not given)	i	-20.4	-0.701	80.0*	i	0.49
CCOc1cc(NC(=S)NCCCN2CCOCC2)c(OCC)cc1NC(=O)c1cccs1	i	-2.2	1.24	-21.4	+	-0.01
CCOC(=O)c1c(C)oc2cc(Cl)c(O)c(CN(C)C)c12	i	-15.7	0.102	.	.	-0.17
SMILES	HSV augment	Furin inhibitor	Dynein transport	Insulin prom inh	Autophagy HCS	Ins promoter up
Cn1c(Cc2ccccc2)nnc1SCc1ccc(C(=O)O)cc1	i	-25.9	-0.441	75.0*	i	0.39
Cc1ccc(S(=O)(=O)N2c3ccccc3CC2C)cc1 (stereo not given)	i	-13.3	-0.109	.	i	-1.22
Nc1ncc(Br)cc1N=Cc1ccccc1	?	-21.2	-0.155	75.8*	i	-0.38
N#CC1=C2SCC(O)(c3ccccc3)N2C(=O)CC1c1ccccc1 (stereo not given)	i	-14.8	-0.52	.	+	-0.89
Cc1nc2ccccc2nc1N/N=C/c1ccc(O)cc1	i	-16.5	0.67	.	.	-0.61
O=S(=O)(Cc1ccc(Cl)cc1)c1ccccc1-c1nnc(-c2ccccc2)o1	i	-13.9	0.786	9.4	i	13.8*
COc1ccc2cc(C)c3nnc(SCC(=O)Nc4nc(-c5ccccc5)cs4)n3c2c1	i	-21.0	0.138	.	+	-0.11
O=C(Cc1ccc(F)cc1)Nc1nnc(SCC(=O)NC2CCCC2)s1	i	-14.4	-0.249	.	i	-0.08
Cc1ccc(N=Nc2c(N)nn3c(N)c(C#N)c(C)nc23)cc1	i	-7.1	0.288	46.7	i	.

Assay outcomes deposited in PubChem by several laboratories.
